Calls of active or inactive are those of the source. No cut-off for these calls is given here. Square brackets hold non-standard residues; d marks the D form. Peptide text beside a SMILES is read from it. * marks the point of attachment. Propanoyl(3-indol-3-yl) = O=C(CCc1c[nH]c2ccccc12)*; Propanoyl(3-(4-pyridyl)) = O=C(CCc1ccncc1)*; Arg(Me) = CNC(=N)NCCC[C@H](N)C(=O)O; Hydrocinnamoyl = O=C(CCc1ccccc1)*; d4Pal = N[C@H](Cc1ccncc1)C(=O)O; Hexanoyl = CCCCCC(=O)*; Bz = O=C(c1ccccc1)*; azaGly = NNC(=O)O
Experiments:
KiSS-1 receptor [1] = target: KiSS-1 receptor (Homo sapiens, UniProt Q969F8); experiment: Agonist activity at human KISS1R expressed in CHO cells assessed as increase in calcium mobilization measured at 2 secs interval for 2 mins by fluo-4 NW dye based FLIPR assay; assay type: functional, cell-based
Method in brief: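 Ligand-induced Ca2+ rise in CHO cells expressing human KISS1R, read on a fluorometric imaging plate reader (FLIPR); agonist potency reported as EC50 (nM).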

[2] = Retention time of the compound by reverse-phase HPLC method; assay type: physicochemical
Method in brief: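 RP-HPLC on C18 monolith column. Linear gradient of 0.1% TFA water / 0.1% TFA acetonitrile, A/B 95/5 to 35/65 over 10 min, 3.0 mL/min.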

[3] = Stability in Sprague-Dawley rat serum assessed as parent compound remaining at 10 ug/ml measured immediately by LC-MS/MS analysis; assay type: ADME, cell-free; conditions: read-out: Stability
Method in brief: (§1)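 10 µL of 10 μg/mL aqueous peptide stock added to 990 μL pre-warmed SD rat serum (final 0.1 μg/mL), 37 °C. Aliquots taken at 0, 5, 15, 30, 60, 120 min. Quenched with formic acid/methanol and acetonitrile, centrifuged, internal standard added, quantified by LC/MS/MS. Result is percent remaining; n = 2.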

[4] = Stability in Sprague-Dawley rat serum assessed as parent compound remaining at 10 ug/ml measured after 5 mins by LC-MS/MS analysis; assay type: ADME, cell-free; conditions: read-out: Stability; method in brief: as §1
[5] = Stability in Sprague-Dawley rat serum assessed as parent compound remaining at 10 ug/ml measured after 15 mins by LC-MS/MS analysis; assay type: ADME, cell-free; conditions: read-out: Stability; method in brief: as §1
[6] = Stability in Sprague-Dawley rat serum assessed as parent compound remaining at 10 ug/ml measured after 30 mins by LC-MS/MS analysis; assay type: ADME, cell-free; conditions: read-out: Stability; method in brief: as §1
[7] = Stability in Sprague-Dawley rat serum assessed as parent compound remaining at 10 ug/ml measured after 60 mins by LC-MS/MS analysis; assay type: ADME, cell-free; conditions: read-out: Stability; method in brief: as §1
[8] = Stability in Sprague-Dawley rat serum assessed as parent compound remaining at 10 ug/ml measured after 120 mins by LC-MS/MS analysis; assay type: ADME, cell-free; conditions: read-out: Stability; method in brief: as §1
[9] = Solubility of the compound in water; assay type: physicochemical
[10] = Solubility of the compound in saline; assay type: physicochemical
KiSS-1 receptor [11] = target: KiSS-1 receptor (Rattus norvegicus, UniProt Q924U1); experiment: Agonist activity at rat KISS1R
Rattus norvegicus [12] = experiment: Suppression of plasma testosterone level in Crl:CD(SD) rat at 5 to 20 nmol/hr administered via subcutaneous osmotic pumps measured after 6 days by radioimmunoassay; assay type: ADME, organism-based; conditions: in vivo, sc, 144 h
Method in brief: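 Five 9-week-old male Crl:CD (SD) rats per group received continuous subcutaneous infusion by osmotic pump for 6 days: leuprolide 2 nmol/h, or test peptide 5, 10, 20 nmol/h from 5–20 mM aqueous solution. Plasma testosterone measured by radioimmunoassay. Distilled-water control; Dunnett's test; mean ± SD.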

[13] = Drug uptake in Crl:CD(SD) rat plasma administered via subcutaneous osmotic pumps every 1 hr after 6 days by LC/MS analysis; assay type: ADME, cell-free; conditions: sc, 144 h
Method in brief: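 9-week-old male Crl:CD (SD) rats (five per group) implanted subcutaneously with osmotic pumps of 5, 10 or 20 mM aqueous peptide, delivering 5, 10, 20 nmol/h for 6 days. Steady-state plasma measured by LC/MS after protein precipitation with organic solvent; mean ± SD.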

Rattus norvegicus [14] = experiment: Stimulation of plasma luteinizing hormone release in sc dosed Crl:CD(SD) rat administered as single bolus dose measured after 1 to 8 hrs; assay type: functional, organism-based
Method in brief: (§2)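 Single subcutaneous bolus of 10, 100 or 1000 nmol/kg in 9-week-old male Crl:CD (SD) rats, n = 5, saline vehicle. Plasma LH measured 1, 2, 4 and 8 h post-dose. AUC0–8h (ng·h/mL) calculated per rat. One-tailed Williams' test versus vehicle; mean ± SD.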

Rattus norvegicus [15] = experiment: Increase in plasma luteinizing hormone AUC (0 to 8 hrs) in Crl:CD(SD) rat at 100 nmol/kg, sc administered as single bolus dose; assay type: functional, organism-based; method in brief: as §2

KiSS-1 receptor (Homo sapiens, UniProt Q969F8), sequence (Q969F8 whole entry): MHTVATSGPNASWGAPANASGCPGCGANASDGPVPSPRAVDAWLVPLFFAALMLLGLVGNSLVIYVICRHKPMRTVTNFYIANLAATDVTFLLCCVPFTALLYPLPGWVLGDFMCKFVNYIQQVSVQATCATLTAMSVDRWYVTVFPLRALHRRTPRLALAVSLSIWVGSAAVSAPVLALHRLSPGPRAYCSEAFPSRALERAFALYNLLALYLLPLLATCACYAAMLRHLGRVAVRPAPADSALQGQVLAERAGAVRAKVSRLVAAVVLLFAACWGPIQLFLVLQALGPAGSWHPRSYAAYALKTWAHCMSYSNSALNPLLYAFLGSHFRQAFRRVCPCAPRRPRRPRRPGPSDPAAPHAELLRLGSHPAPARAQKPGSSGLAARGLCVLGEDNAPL
KiSS-1 receptor (Rattus norvegicus, UniProt Q924U1), sequence (Q924U1 whole entry): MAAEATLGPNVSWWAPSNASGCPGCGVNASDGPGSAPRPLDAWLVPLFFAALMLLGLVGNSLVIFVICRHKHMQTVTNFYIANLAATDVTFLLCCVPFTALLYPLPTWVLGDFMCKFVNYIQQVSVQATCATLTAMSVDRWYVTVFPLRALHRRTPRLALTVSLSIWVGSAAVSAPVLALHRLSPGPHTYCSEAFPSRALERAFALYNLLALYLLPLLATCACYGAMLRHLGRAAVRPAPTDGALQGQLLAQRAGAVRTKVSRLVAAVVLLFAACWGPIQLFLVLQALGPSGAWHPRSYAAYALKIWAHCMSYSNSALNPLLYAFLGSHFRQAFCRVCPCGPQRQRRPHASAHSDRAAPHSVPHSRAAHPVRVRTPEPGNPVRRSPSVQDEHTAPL

| EC50 (KiSS-1 receptor [1]) [nM] | Retention_time [2] [min] | Structure (SMILES) | also measured |
| --- | --- | --- | --- |
| 0.022 | 6.67 | CNC(=N)NCCC[C@H](NC(=O)[C@H](CC(C)C)NC(=O)NNC(=O)[C@H](Cc1ccccc1)NC(=O)CCc1c[nH]c2ccccc12)C(=O)N[C@@H](Cc1c[nH]c2ccccc12)C(N)=O | – |
| 0.6 | 6.21 | CNC(=N)NCCC[C@H](NC(=O)[C@H](CC(C)C)NC(=O)NNC(=O)[C@H](Cc1ccccc1)NC(=O)c1ccccc1)C(=O)N[C@@H](Cc1ccccc1)C(N)=O (Bz-F[azaGly]L[Arg(Me)]F-NH2) | – |
| 0.24 | 4.47 | CNC(=N)NCCC[C@H](NC(=O)[C@H](CC(C)C)NC(=O)NNC(=O)[C@H](Cc1ccccc1)NC(=O)c1c[nH]cn1)C(=O)N[C@@H](Cc1c[nH]c2ccccc12)C(N)=O | – |
| 0.028 | 5.7 | CNC(=N)NCCC[C@H](NC(=O)[C@H](CC(C)C)NC(=O)NNC(=O)[C@H](Cc1ccccc1)NC(=O)C1CC1)C(=O)N[C@@H](Cc1c[nH]c2ccccc12)C(N)=O | – |
| 0.33 | 5.02 | CNC(=N)NCCC[C@H](NC(=O)[C@H](CC(C)C)NC(=O)NNC(=O)[C@H](Cc1ccccc1)NC(C)=O)C(=O)N[C@@H](Cc1ccccc1)C(N)=O (Ac-F[azaGly]L[Arg(Me)]F-NH2) | – |
| 0.13 | 5.52 | CCC(=O)N[C@@H](Cc1ccccc1)C(=O)NNC(=O)N[C@@H](CC(C)C)C(=O)N[C@@H](CCCNC(=N)NC)C(=O)N[C@@H](Cc1c[nH]c2ccccc12)C(N)=O | – |
| 8.2 | 6.17 | CNC(=N)NCCC[C@H](NC(=O)[C@H](CC(C)C)NC(=O)NNC(=O)[C@H](Cc1ccccc1)NC(=O)[C@H](CO)NC(=O)CCc1c[nH]c2ccccc12)C(=O)N[C@@H](Cc1ccccc1)C(N)=O ({Propanoyl(3-indol-3-yl)}-SF[azaGly]L[Arg(Me)]F-NH2) | – |
| 0.11 | 5.88 | CNC(=N)NCCC[C@H](NC(=O)[C@H](CC(C)C)NC(=O)NNC(=O)[C@H](Cc1ccccc1)NC(=O)c1ccoc1)C(=O)N[C@@H](Cc1c[nH]c2ccccc12)C(N)=O | – |
| 0.17 | 5.9 | CNC(=N)NCCC[C@H](NC(=O)[C@H](CC(C)C)NC(=O)NNC(=O)[C@H](Cc1ccccc1)NC(=O)[C@H](CO)NC(=O)[C@H](CC(N)=O)NC(=O)CCc1ccccc1)C(=O)N[C@@H](Cc1ccccc1)C(N)=O (Hydrocinnamoyl-NSF[azaGly]L[Arg(Me)]F-NH2) | – |
| 0.024 | 6.29 | CNC(=N)NCCC[C@H](NC(=O)[C@H](CC(C)C)NC(=O)NNC(=O)[C@H](Cc1ccccc1)NC(=O)c1ccccc1)C(=O)N[C@@H](Cc1c[nH]c2ccccc12)C(N)=O | remaining at 0 min, 10 ug/ml [3]: 100%; remaining at 5 min, 10 ug/ml [4]: 98%; remaining at 0.25 h, 10 ug/ml [5]: 97%; remaining at 0.5 h, 10 ug/ml [6]: 99%; remaining at 1 h, 10 ug/ml [7]: 95%; remaining at 2 h, 10 ug/ml [8]: 91%; solubility [9]: < 10000 µg/mL; solubility [10]: < 100 µg/mL |
| 0.13 | 5.95 | CNC(=N)NCCC[C@H](NC(=O)[C@H](CC(C)C)NC(=O)NNC(=O)[C@H](Cc1ccccc1)NC(=O)[C@H](CO)NC(=O)[C@H](CC(N)=O)NC(=O)CCc1c[nH]c2ccccc12)C(=O)N[C@@H](Cc1ccccc1)C(N)=O ({Propanoyl(3-indol-3-yl)}-NSF[azaGly]L[Arg(Me)]F-NH2) | – |
| 1.4 | 6.66 | CCCCCC(=O)N[C@@H](Cc1ccccc1)C(=O)NNC(=O)N[C@@H](CC(C)C)C(=O)N[C@@H](CCCNC(=N)NC)C(=O)N[C@@H](Cc1ccccc1)C(N)=O (Hexanoyl-F[azaGly]L[Arg(Me)]F-NH2) | – |
| 0.058 | 5.88 | CNC(=N)NCCC[C@H](NC(=O)[C@H](CC(C)C)NC(=O)NNC(=O)[C@H](Cc1ccccc1)NC(=O)C(C)C)C(=O)N[C@@H](Cc1c[nH]c2ccccc12)C(N)=O | – |
| 0.068 | 4.48 | CNC(=N)NCCC[C@H](NC(=O)[C@H](CC(C)C)NC(=O)NNC(=O)[C@H](Cc1ccccc1)NC(=O)c1ccncc1)C(=O)N[C@@H](Cc1c[nH]c2ccccc12)C(N)=O | solubility [9]: > 20000 µg/mL; solubility [10]: > 1000 µg/mL; EC50 (KiSS-1 receptor [11]): 1.2 nM; Activity (Rattus norvegicus [12]): Non-Toxic; Drug uptake [13]: Dose-dependent effect; Activity (Rattus norvegicus [14]): Dose-dependent effect; Activity (Rattus norvegicus [15]): Active |
| 0.057 | 5.54 | CNC(=N)NCCC[C@H](NC(=O)[C@H](CC(C)C)NC(=O)NNC(=O)[C@H](Cc1ccccc1)NC(=O)[C@H](CO)NC(=O)[C@H](CC(N)=O)NC(=O)[C@H](Cc1c[nH]c2ccccc12)NC(=O)[C@H](N)Cc1ccc(O)cc1)C(=O)N[C@@H](Cc1ccccc1)C(N)=O (H-[dY]WNSF[azaGly]L[Arg(Me)]F-NH2) | – |
| 2.1 | 5.76 | CNC(=N)NCCC[C@H](NC(=O)[C@H](CC(C)C)NC(=O)NNC(=O)[C@H](Cc1ccccc1)NC(=O)[C@H](CO)NC(=O)[C@H](CC(N)=O)NC(=O)[C@H](Cc1c[nH]c2ccccc12)NC(C)=O)C(=O)N[C@@H](Cc1ccccc1)C(N)=O (Ac-WNSF[azaGly]L[Arg(Me)]F-NH2) | – |
| 0.037 | 6.02 | CNC(=N)NCCC[C@H](NC(=O)[C@H](CC(C)C)NC(=O)NNC(=O)[C@H](Cc1ccccc1)NC(=O)c1ccccn1)C(=O)N[C@@H](Cc1c[nH]c2ccccc12)C(N)=O | – |
| 0.16 | 4.69 | CNC(=N)NCCC[C@H](NC(=O)[C@H](CC(C)C)NC(=O)NNC(=O)[C@H](Cc1ccccc1)NC(=O)c1cccnc1)C(=O)N[C@@H](Cc1c[nH]c2ccccc12)C(N)=O | – |
| 0.62 | 6.58 | CNC(=N)NCCC[C@H](NC(=O)[C@H](CC(C)C)NC(=O)NNC(=O)[C@H](Cc1ccccc1)NC(=O)CCc1c[nH]c2ccccc12)C(=O)N[C@@H](Cc1ccccc1)C(N)=O ({Propanoyl(3-indol-3-yl)}-F[azaGly]L[Arg(Me)]F-NH2) | – |
| 130 | 4.29 | CNC(=N)NCCC[C@H](NC(=O)[C@H](CC(C)C)NC(=O)NNC(=O)[C@@H](N)Cc1ccccc1)C(=O)N[C@@H](Cc1ccccc1)C(N)=O (H-F[azaGly]L[Arg(Me)]F-NH2) | – |
| 0.27 | – | CNC(=N)NCCC[C@H](NC(=O)[C@H](CC(C)C)NC(=O)NNC(=O)[C@H](Cc1ccccc1)NC(=O)[C@H](CO)NC(=O)[C@H](CC(N)=O)NC(=O)[C@@H](Cc1ccncc1)NC(=O)[C@H](N)Cc1ccc(O)cc1)C(=O)N[C@@H](Cc1ccccc1)C(N)=O [KISS1-305] (H-[dY][d4Pal]NSF[azaGly]L[Arg(Me)]F-NH2) | remaining at 0 min, 10 ug/ml [3]: 100%; remaining at 5 min, 10 ug/ml [4]: 98%; remaining at 0.25 h, 10 ug/ml [5]: 97%; remaining at 0.5 h, 10 ug/ml [6]: 95%; remaining at 1 h, 10 ug/ml [7]: 89%; remaining at 2 h, 10 ug/ml [8]: 70%; EC50 (KiSS-1 receptor [11]): 0.17 nM |
| 1.5 | 4.51 | CNC(=N)NCCC[C@H](NC(=O)[C@H](CC(C)C)NC(=O)NNC(=O)[C@H](Cc1ccccc1)NC(=O)[C@H](CO)NC(=O)[C@H](CC(N)=O)NC(=O)CCc1ccncc1)C(=O)N[C@@H](Cc1ccccc1)C(N)=O ({Propanoyl(3-(4-pyridyl))}-NSF[azaGly]L[Arg(Me)]F-NH2) | – |
| 0.12 | 6.7 | CNC(=N)NCCC[C@H](NC(=O)[C@H](CC(C)C)NC(=O)NNC(=O)[C@H](Cc1ccccc1)NC(=O)C1CCCCC1)C(=O)N[C@@H](Cc1c[nH]c2ccccc12)C(N)=O | – |
| 0.23 | 5.91 | CNC(=N)NCCC[C@H](NC(=O)[C@H](CC(C)C)NC(=O)NNC(=O)[C@H](Cc1ccccc1)NC(=O)c1ccc[nH]1)C(=O)N[C@@H](Cc1c[nH]c2ccccc12)C(N)=O | – |
| 7.7 | 5.03 | CNC(=N)NCCC[C@H](NC(=O)[C@H](CC(C)C)NC(=O)NNC(=O)[C@H](Cc1ccccc1)NC(=O)[C@H](CO)NC(=O)[C@H](CC(N)=O)NC(=O)[C@@H](N)Cc1c[nH]c2ccccc12)C(=O)N[C@@H](Cc1ccccc1)C(N)=O (H-WNSF[azaGly]L[Arg(Me)]F-NH2) | – |
| 0.27 | 6.49 | CNC(=N)NCCC[C@H](NC(=O)[C@H](CC(C)C)NC(=O)NNC(=O)[C@H](Cc1ccccc1)NC(=O)Cc1ccccc1)C(=O)N[C@@H](Cc1c[nH]c2ccccc12)C(N)=O | – |
